# V-ATPase pHluor: regulators of yeast V-ATPase proton transport | response, % at 10 µM | S. cerevisiae, pHLuorin cytosolic pH fluorescence | hit rate 0.37% among 350,000; in the data active = response mostly above about 7.3%, no sharp cut-off; inactive = mostly below about 5.4%; also: actives read high
# T cell HTS: modulates CD8 T cell binding to vesicles. response (vesicle binding), % at 7 µM. 2C CD8+ T cell-vesicle binding, flow cytometry; stronger effect = lower value. hit rate 0.068% among 330,000. AID 2052;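 active = response, share of CD8 T cells binding vesicles, and their 90th percentile fluorescence all below set limits, cut at about 80% in these data, passing the limit was not always enough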;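 also: values below 100% mean blocked vesicle binding to the CD8+ T cells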
#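 Material: 2C TCR transgenic mouse naive CD8+ T cells, MACS-purified. Also added: QL9-charged Drosophila Ld/ICAM-1/B7-1 vesicles. Timing: binding 1.5 h at 37 °C. Measured by: high-throughput flow cytometry with anti-B7-1 and anti-CD8 staining. Read-out: percent CD8+ FL2 mean versus row control. Controls: Unloaded micro-vesicles (low), QL9 vesicles with 0.7% DMSO (high).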
# MIN6 prolif: MIN6 beta-cell proliferation induction. proliferation, % at 10 µM. MIN6 cells proliferation, ATPlite luminescence, 48 h; cells starved in 0.2% serum; 100% = growth in 10% serum. hit rate 0.29% among 330,000;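 active = compounds whose signal lies at least 3.5 SD above the mean of all wells on their plate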;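 also: 0% = DMSO-treated cells in low-serum medium and 100% = 10% serum control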
# Arrestin-AP2 inh: inhibitors of human beta-arrestin and AP2 interaction; hit rate 0.31% among 340,000; inhibition, % at 10 µM; FITC-arrestin peptide / GST-AP2 beads, flow cytometry; AP2 beta2 appendage carries R879A mutation;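 active = inhibition above a set limit, near 3 SD of compounds lacking own fluorescence, cut at about 54% in these data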;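 also: plate controls were DMSO wells for no effect and 5 µM unlabelled arrestin peptide for full effect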
#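 System: GST-tagged AP2 beta2-adaptin appendage (R879A) on 4 µm glutathione beads / Reagent: FITC-arrestin peptide, 50 nM / Detection: HyperCyt-sampled flow cytometry, FL1 channel, ex 488/em 535 nm / Timing: 12 min plus 1 h, RT / Buffer or medium: PBS plus Tween 20 (0.05%) and BSA (0.1%)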
# NTR1 ag: agonists of human neurotensin receptor NTR1 | P30989 | NTR1-U2OS beta-arrestin-GFP spot imaging, agonist mode | activation, % at 20 µM | hit rate 0.17% among 330,000 | AID 493036;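 active = activation at or above 40% of the spot to cytoplasm intensity ratio, with at least 20 cells analyzed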;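 also: 0% = DMSO without peptide and 100% = 100 nM NTR1 peptide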
# Target sequence (P30989 whole entry, looked up): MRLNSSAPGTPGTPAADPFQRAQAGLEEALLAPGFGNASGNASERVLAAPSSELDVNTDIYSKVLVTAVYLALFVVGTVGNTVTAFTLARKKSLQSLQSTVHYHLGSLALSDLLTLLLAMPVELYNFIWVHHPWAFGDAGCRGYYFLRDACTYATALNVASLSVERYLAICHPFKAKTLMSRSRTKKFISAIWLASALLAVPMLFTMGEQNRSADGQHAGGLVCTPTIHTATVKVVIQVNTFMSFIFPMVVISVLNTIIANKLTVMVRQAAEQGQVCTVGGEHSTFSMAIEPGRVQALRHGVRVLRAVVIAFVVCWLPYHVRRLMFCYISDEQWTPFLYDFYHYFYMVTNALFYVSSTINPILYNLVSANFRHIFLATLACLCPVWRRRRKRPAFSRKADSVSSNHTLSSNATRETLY
# Xi reactivation: reactivates the inactive X chromosome in mouse fibroblasts; XiGFP mouse fibroblasts, % GFP-positive cells imaging, 3 d; cells co-treated with 5-aza-dC sensitizer; scaled so ellipticine positive control = 100%; activation, % at 7.58 µM; hit rate 0.055% among 360,000; AID 743238;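 active = mean normalized replicate activation at least 10% and every replicate at or above 10%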;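 also: 0% = median of on-plate neutral control wells and 100% = ellipticine 6 µM median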
#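 System: 68-5-11 XiGFP fibroblast line; Timing: 3 days compound exposure; Compound dosing: one concentration, pinned; Benchmarks: positive control ellipticine, 6 µM final; Buffer or medium: DMEM containing 5-aza-dC.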
# Arr-AP2 CP1: inhibitors of human beta-arrestin and AP2 interaction. shares compounds with Arrestin-AP2 inh. GST-AP2 beads, FITC arrestin peptide binding, flow cytometry; GST-fused beta2-adaptin appendage, R879A mutant. inhibition, % at 10 µM. hit rate 2% among 1,300;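 active = inhibition above a set limit, roughly 3 SD of non-fluorescent compound noise, cut at about 38% in these data; inactive = inhibition at or below that limit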;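 also: loss of bead fluorescence from 50 nM FITC arrestin peptide bound to appendage; 0% = negative control wells and 100% = excess unlabelled arrestin peptide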
# GST GSH counter: counter-screen for beta-arrestin AP2 inhibitors: GST-GSH bead binding; shares compounds with Arrestin-AP2 inh; GST-fluorescein binding to GSH beads, fluorescence; inhibition, % at 10 µM; hit rate 2% among 1,300;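 active = inhibition above 50%, about 3 SD of the inhibition seen with non-fluorescent compounds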;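 also: fluorescein maleimide labelled GST captured on 4 micron glutathione beads; higher means more loss of bead fluorescence from quenching or blocked binding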
# * marks the source's active call; other numbers are inactive results; i = inactive; . = no result given. An excerpt weighted towards active compounds, which were near 0.89% of everything screened.
SMILES,V-ATPase pHluor,T cell HTS,MIN6 prolif,Arrestin-AP2 inh,NTR1 ag,Xi reactivation,Arr-AP2 CP1,GST GSH counter
COc1cccc(C2C(C#N)=C(N)OC(C(C)(C)C)=C2C#N)c1 (centres undefined),-3,273,1,93*,1,.,-8,-6
Cc1cc(NC(=O)c2ccc(C)s2)n(-c2nc3ccccc3[nH]2)n1,0,380,-6,1,10,0,-13,2
Oc1c(CNc2ccccc2)cc(COCc2ccccc2)c2cccnc12,-10,496,-5,55*,0,1,4,1
CN1C(=O)c2cc(NC(=O)C3CCCCC3)ccc2OC[C@@H]2O[C@H](CC(=O)NC3CCCC3)CC[C@H]21,.,.,.,.,.,0,.,.
CC(C)CN(C(=O)c1ccc(S(=O)(=O)N2CCCC2)cc1)C1CCS(=O)(=O)C1 (centres undefined),-3,322,1,55*,2,0,8,-8
CCOc1ccc(-n2cc(C(=O)N3CCC(C)CC3)c3cc(OC)c(OC)cc3c2=O)cc1,4,659,2,56*,4,.,-15,-14
Cc1cccc2cc(CN(CCN3CCCC3)C(=O)NC3CCCCC3)c(=O)[nH]c12,-2,836,0,13,0,.,1,-9
CN1C(=O)c2cc(NC(=O)c3cccc(F)c3)ccc2OC[C@@H]2O[C@@H](CC(=O)NCc3ccccc3)CC[C@H]21,.,.,.,.,.,1,.,.
COc1ccc(N/N=C(\C=N\O)C(=O)c2ccc(OC)cc2)cc1,1,146,-3,-7,5,.,.,.
CCOc1ncccc1C(=O)Nc1ccc(OC)c(S(=O)(=O)N2CCCCC2)c1,0,197,5,5,5,0,-1,-9
N#Cc1cn(-c2ccccc2)nc1C(=O)c1ccccc1,.,575,1,83*,1,.,-2,-8
O=C(Nc1ccccc1)c1nn(-c2ccccc2)c(=O)cc1C(F)(F)F,8,596,0,101*,2,.,-3,-9
COc1ccc(OC)c(Nc2nc3ccc(C)cc3n3cnnc23)c1,7,138,1,10,22,0,.,.
N#C/C(=C/c1cn(-c2ccccc2)nc1-c1cccc(S(=O)(=O)N2CCOCC2)c1)C(=O)NCc1ccco1,3,63,0,99*,9,0,-8,1
O=C(OCC(=O)N1CCN(c2ccccc2)CC1)c1cccs1,-5,354,3,7,0,0,.,.
CN1CCN(CCCN2c3ccccc3Sc3ccc(Cl)cc32)CC1,1,558,-8,16,13,0,.,.
C[C@@H]1CN([C@@H](C)CO)S(=O)(=O)c2ccc(/C=C/c3ccccc3)cc2O[C@@H]1CN(C)C(=O)CN1CCOCC1,.,.,.,.,.,-1,.,.
O=C(N/N=C/c1cccn1-c1ccccc1)c1ccncc1,-2,354,1,58*,0,-1,0,-7
CCCCC(=O)Nc1nc2c(OC)cc([N+](=O)[O-])cc2s1,-1,338,2,55*,3,-1,-12,-10
CC(C)=CCCC(C)CN1CCC(n2nccc2NC(=O)c2cccnc2)CC1 (centres undefined),-1,462,0,60*,1,0,-10,-5
CC(C)Cn1c(N)c(C(=O)COC(=O)c2ccc3c(c2)OCCO3)c(=O)n(C)c1=O,2,655,-1,18,2,.,.,.
Cc1ccc(C(=O)N2CCC(C(=O)c3ccc(F)cc3)CC2)cc1,-1,.,.,58*,.,0,0,-5
CC(C)CC#Cc1cnc2c(c1)C(=O)N([C@H](C)CO)C[C@H](C)[C@@H](CN(C)C(=O)c1ccc(F)cc1)O2,.,.,.,.,.,0,.,.
CN(CC(=O)NC1CCCCCC1)S(=O)(=O)c1ccc(F)cc1,-2,176,-3,-14,0,0,.,.
Brc1cccc(CNCc2cccs2)c1,4,235,2,55*,3,1,-12,-8
SMILES,V-ATPase pHluor,T cell HTS,MIN6 prolif,Arrestin-AP2 inh,NTR1 ag,Xi reactivation,Arr-AP2 CP1,GST GSH counter
COc1cc2c(cc1NC(=O)Cc1ccc(C)cc1)oc1ccccc12,0,200,-4,5,2,0,4,-3
CC(=O)Nc1ccc(C(=O)COC(=O)c2cc(C)oc2C)c(F)c1,-1,362,-3,72*,5,0,0,-2
COc1ccc(NC(=O)CSCC(=O)Nc2ccc(S(=O)(=O)N3CCCCC3)cc2)cc1,-4,221,2,57*,1,0,-12,-8
Cc1ccc(CN2C(=O)CCC2C(=O)NCCN2CCN(c3cccc(Cl)c3)CC2)cc1 (centres undefined),3,187,0,6,1,0,7,2
CO[C@@H]1CN(C)C(=O)c2ccc(NS(=O)(=O)c3ccc(Cl)cc3)cc2OC[C@@H](C)NC[C@@H]1C,.,.,.,.,.,0,.,.
Cc1cc2nc(/C(C#N)=C\c3ccc(-c4ccccc4C(=O)O)o3)[nH]c2cc1C,0,293,-4,54*,0,0,6,15
CCOc1cc(NC(=S)NCCCN2CCOCC2)c(OCC)cc1NC(=O)c1ccc(C)cc1,3,347,0,58*,3,-1,-2,-7
CCOc1ccccc1CN1CCCC(C(=O)c2ccc(OC)c(OC)c2)C1 (centres undefined),3,i,-3,54*,0,0,-7,5
CC(C)C[C@H](NC(=O)NCc1ccccc1Cl)C(=O)O,0,275,0,-1,5,.,.,.
COc1ccccc1N(C)S(=O)(=O)c1ccc(Cl)c(C(=O)NCC2(N(C)C)CCCCC2)c1,1,194,0,-2,0,0,6,2
CCOC(=O)C(NC(C)=O)(Nc1ccc(F)cc1)C(F)(F)F (centres undefined),-7,202,-2,10,2,.,.,.
Cc1noc(C)c1NC(=O)Nc1cccc2c1O[C@@H](CN(C)S(=O)(=O)c1ccccc1)[C@@H](C)CN([C@@H](C)CO)C2=O,.,.,.,.,.,-1,.,.
CCN(C[C@H]1N[C@@](C)(C(=O)OC)[C@H]2C(=O)N(Cc3ccccc3)C(=O)[C@@H]12)C(=O)c1ccccc1,0,283,-3,57*,-3,0,2,-4
O=C(Nc1nnc(C2=COCCO2)o1)c1cccc(Br)c1,0,484,-3,57*,-1,0,-3,-4
CN(NC(=O)COc1ccccc1)C1=NS(=O)(=O)c2ccccc21,7,561,1,62*,-1,0,0,-7
Cc1ccc2c(c1C)C(=O)C(=O)N2,1,.,.,-15,.,1,.,.
CCCC(=O)OCCNc1cc(Sc2nc3ccccc3[nH]2)c2nonc2c1[N+](=O)[O-],-4,440,-7,55*,-1,0,0,7
